Drawing on ChEMBL document CHEMBL1125042, “Hypolipidemic activity of rifamycin derivatives” (J Med Chem, 1990), this text covers Activity and MIC for 27 compounds.

Common to all, as to format: functional
Test [1] concerns Rattus norvegicus. Description: Tested for hypolipidemic activity in male rats, cholesterol was determined in serum at 20 mg/kg. In a few lines:
(§1)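 Groups of eight male Wistar rats (200–230 g) dosed orally in PEG 400, either daily for 7 days (killed 24 h after the last dose) or for 4 days with a second dose on day 4 (killed 16 h later). Fasted 16 h. Paired sera pooled, lipoproteins separated by ultracentrifugation (1.006 and 1.040 g/cm³), HDL taken as the infranatant. Cholesterol measured enzymatically; % vs vehicle, mean ± SEM of four pools.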

Test [2] has as its system Rattus norvegicus. Description: Hypolipidemic activity was determined in male rats, and high-density lipoprotein level was determined at 20 mg/kg. The essentials: (§2)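 Male Wistar rats (200–230 g), eight per group, were dosed orally in PEG 400 at 8 a.m. for 4 days, plus a second dose at 4 p.m. on day 4. Rats were fasted 16 h and killed 16 h after the last dose. Sera from pairs of rats were pooled. LDL (up to 1.040 g/cm³) was separated by ultracentrifugation and the HDL infranatant taken. Cholesterol was measured enzymatically. Results are % versus vehicle control, mean ± SEM of four pools, Student's t test.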

The test system of test [3] is Rattus norvegicus. Description: Hypolipidemic activity was determined in male rats, and low-density lipoprotein level was determined at 20 mg/kg. The essentials: as §2
The subject of test [4] is Staphylococcus aureus. The test can be described thus: Antibacterial activity against Staphylococcus aureus 10B. The essentials: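 Agar dilution on DST agar with 2-fold drug dilutions. Inoculum of 10⁴ viable S. aureus 10B was taken from liquid-nitrogen stock, thawed 30 min and not subcultured. It was applied by multipoint replicator and incubated overnight at 37 °C. MIC is the lowest concentration inhibiting growth relative to control cultures.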

The test system of test [5] is Rattus norvegicus. The test can be described thus: Tested for hypolipidemic activity in male rats, cholesterol was determined in serum at 50 mg/kg. The essentials:
as §1

The subject of test [6] is Rattus norvegicus. The test can be described thus: Hypolipidemic activity was determined in male rats, and high-density lipoprotein level was determined at 50 mg/kg. In a few lines:
as §2

Test [7] concerns Rattus norvegicus. Description: Hypolipidemic activity was determined in male rats, and low-density lipoprotein level was determined at 50 mg/kg. The essentials: as §2

Converted amounts (≈) assume the structure as drawn.

Turning to `COC1/C=C/OC2(C)Oc3c(C)c(OC(=O)C(C)(C)C)c4c(c3C2=O)C(=O)C(N2CCN(Cc3c(C)cc(C)cc3C)CC2)=C(NC(=O)/C(C)=C\C=C\C(C)C(O)C(C)C(O)C(C)C(OC(C)=O)C1C)C4=O` (configuration not stated), the Activity in test [1] was -48%; in test [2], -53%; in test [3] it was -32%. The compound also came in with an MIC in test [4] of 0.5 µg/mL (≈ 0.502 µM).
`COC1/C=C/OC2(C)Oc3c(C)c(O)c4c(O)c(c(N5CCNCC5C(=O)O)c(O)c4c3C2=O)NC(=O)/C(C)=C\C=C\C(C)C(O)C(C)C(O)C(C)C(OC(C)=O)C1C` (configuration not stated): the Activity in test [5] was -2%; in test [6] it was 5%; in test [7], 53%. Besides, the lowest concentration to inhibit growth in test [4] (MIC) was 0.5 µg/mL (≈ 0.605 µM).
With `COC1/C=C/OC2(C)Oc3c(C)c(O)c4c(O)c(c5nc6cc(C)ccc6nc5c4c3C2=O)NC(=O)/C(C)=C\C=C\C(C)C(O)C(C)C(O)C(C)C(OC(C)=O)C1C` (configuration not stated), the Activity is recorded as -14% in test [5] and -21% in test [7]. The MIC in test [4] is < 0.008 µg/mL.
On to `COC1/C=C/OC2(C)Oc3c(C)c(O)c4c(O)c(c(N5CCC(Cc6ccccc6)CC5)c(O)c4c3C2=O)NC(=O)/C(C)=C\C=C\C(C)C(O)C(C)C(O)C(C)C(OC(C)=O)C1C` (configuration not stated), for which the Activity in test [1] is -53%; in test [2], -51%; in test [3], -66%. Further, inhibition of growth in test [4] (MIC) required 0.04 µg/mL (≈ 0.0459 µM).
With `COC1/C=C/OC2(C)Oc3c(C)c(O)c4c(O)c(c(C=NN5CCN(Cc6cccc7ccccc67)CC5)c(O)c4c3C2=O)NC(=O)/C(C)=C\C=C\C(C)C(O)C(C)C(O)C(C)C(OC(C)=O)C1C` (configuration not stated), the results for the Activity in test [5], in test [6] and in test [7] were -69%, -75% and -35%, respectively. This compound had an MIC in test [4] of 0.02 µg/mL (≈ 0.0211 µM).
In the case of `COC1/C=C/OC2(C)Oc3c(C)c(O)c4c(O)c(c(N5CCC(=O)CC5)c(O)c4c3C2=O)NC(=O)/C(C)=C\C=C\C(C)C(O)C(C)C(O)C(C)C(OC(C)=O)C1C` (configuration not stated), the Activity in test [1] is given as 1%; in test [2], -9%; in test [3] it was 53%. For the same compound, the minimum inhibitory concentration (MIC) in test [4] was < 0.1 µg/mL.
Taken in the same sequence, the figures for `COC1/C=C/OC2(C)Oc3c(C)c(O)c4c(O)c(c(N5CCC(C(N)=O)CC5)c(O)c4c3C2=O)NC(=O)/C(C)=C\C=C\C(C)C(O)C(C)C(O)C(C)C(OC(C)=O)C1C` (configuration not stated) were -9%, -6%, 11% and < 0.1 µg/mL.
In the case of `COC1/C=C/OC2(C)Oc3c(C)c(O)c4c(=O)c(c5oc6cc(C)ccc6nc-5c4c3C2=O)NC(=O)/C(C)=C\C=C\C(C)C(O)C(C)C(O)C(C)C(OC(C)=O)C1C` (configuration not stated), the results for the Activity in test [5], in test [6] and in test [7] were -14%, -21% and -21%, respectively. Further, in test [4], the MIC is 0.001 µg/mL (≈ 0.00125 µM).
In the case of `COC1/C=C/OC2(C)Oc3c(C)c(O)c4c(O)c(c(N5CCN(Cc6ccc(C(C)(C)C)cc6)CC5)c(O)c4c3C2=O)NC(=O)/C(C)=C\C=C\C(C)C(O)C(C)C(O)C(C)C(OC(C)=O)C1C` (configuration not stated), the figures for the Activity in test [1], in test [2] and in test [3] were -70%, -71% and -70%, respectively. Besides, in test [4], the MIC is 0.5 µg/mL (≈ 0.539 µM).
On to `CCCCCCCCCCCCN1CCN(c2c3c(O)c4c(O)c(C)c5c(c4c2O)C(=O)C(C)(O/C=C/C(OC)C(C)C(OC(C)=O)C(C)C(O)C(C)C(O)C(C)/C=C/C=C(/C)C(=O)N3)O5)CC1` (configuration not stated), for which the Activity in test [1] is listed as -56%; in test [2], -53%; in test [3], -68%. For the same compound, in test [4], the MIC came out at 0.15 µg/mL (≈ 0.158 µM).
As to `COC1/C=C/OC2(C)Oc3c(C)c(O)c4c(O)c(c(C=NN5CCN6CCCCC6C5)c(O)c4c3C2=O)NC(=O)/C(C)=C\C=C\C(C)C(O)C(C)C(O)C(C)C(OC(C)=O)C1C` (configuration not stated), the Activity is on record as -49% in test [5], -53% in test [6] and -27% in test [7]. In test [4], this compound showed a minimum inhibitory concentration (MIC) of 0.005 µg/mL (≈ 0.00579 µM).
Taken in the same sequence, the figures for `COC1/C=C/OC2(C)Oc3c(C)c(O)c4c(O)c(c(C=NN5CCN(Cc6c(C)cc(C)cc6C)CC5)c(O)c4c3C2=O)NC(=O)/C(C)=C\C=C\C(C)C(O)C(C)C(O)C(C)C(OC(C)=O)C1C` (configuration not stated) were -81%, -79%, -39% and 0.05 µg/mL (≈ 0.0531 µM).
The corresponding values for `COC1/C=C/OC2(C)Oc3c(C)c(O)c4c(O)c(c(N5CCN(Cc6ccccc6)CC5)c(O)c4c3C2=O)NC(=O)/C(C)=C\C=C\C(C)C(O)C(C)C(O)C(C)C(OC(C)=O)C1C` (configuration not stated) are -29%, -36%, -56% and 0.004 µg/mL (≈ 0.00459 µM).
For `COC1/C=C/OC2(C)Oc3c(C)c(O)c4c(O)c(c5[nH]c(N6CCN(Cc7ccccc7)CC6)nc5c4c3C2=O)NC(=O)/C(C)=C\C=C\C(C)C(O)C(C)C(O)C(C)C(OC(C)=O)C1C` (configuration not stated), the figures for the Activity in test [5], in test [6] and in test [7] were -27%, -33% and -23%, respectively. In addition, the MIC in test [4] amounted to 0.005 µg/mL (≈ 0.00558 µM).
Take `COC1/C=C/OC2(C)Oc3c(C)c(O)c4c(O)c(c(N5CCC(O)CC5)c(O)c4c3C2=O)NC(=O)/C(C)=C\C=C\C(C)C(O)C(C)C(O)C(C)C(OC(C)=O)C1C` (configuration not stated): the Activity in test [1] was 0%; in test [2] it was -3%; in test [3], 13%. The MIC in test [4] is < 0.1 µg/mL.
In the case of `COC1/C=C/OC2(C)Oc3c(C)c(O)c4c(O)c(c(N)c(O)c4c3C2=O)NC(=O)/C(C)=C\C=C\C(C)C(O)C(C)C(O)C(C)C(OC(C)=O)C1C` (configuration not stated), the Activity is listed as -2% in test [5], 6% in test [6] and 19% in test [7]. In addition, in test [4], the lowest concentration to inhibit growth (MIC) was 0.003 µg/mL (≈ 0.00421 µM).
Take `COC1/C=C/OC2(C)Oc3c(C)c(O)c4c(O)c(c(N5CCC(C(C)C)CC5)c(O)c4c3C2=O)NC(=O)/C(C)=C\C=C\C(C)C(O)C(C)C(O)C(C)C(OC(C)=O)C1C` (configuration not stated): the Activity in test [1] is given as -61%; in test [2] it was -61%; in test [3], -54%. In addition, the MIC in test [4] was < 0.1 µg/mL.
For the compound `COC1/C=C/OC2(C)Oc3c(C)c(O)c4c(O)c(c(N5CCN(Cc6ccc(Cl)cc6)CC5)c(O)c4c3C2=O)NC(=O)/C(C)=C\C=C\C(C)C(O)C(C)C(O)C(C)C(OC(C)=O)C1C` (configuration not stated), the Activity is recorded as -74% in test [5], -73% in test [6] and -85% in test [7]. Besides, the MIC in test [4] is 0.002 µg/mL (≈ 0.00221 µM).
Taken in the same sequence, the figures for `COC1/C=C/OC2(C)Oc3c(C)c(O)c4c(O)c(c(N5CCN(CC(C)C)CC5)c(O)c4c3C2=O)NC(=O)/C(C)=C\C=C\C(C)C(O)C(C)C(O)C(C)C(OC(C)=O)C1C` (configuration not stated) were -50%, -60%, -64% and 0.005 µg/mL (≈ 0.00597 µM).
As to `CO[C@H]1/C=C/O[C@@]2(C)Oc3c(C)c(O)c4c(O)c(cc(O)c4c3C2=O)NC(=O)/C(C)=C\C=C\[C@H](C)[C@H](O)[C@@H](C)[C@@H](O)[C@@H](C)[C@H](OC(C)=O)[C@@H]1C` [RIFAMYCIN], the Activity is recorded as 4% in test [5], 1% in test [6] and 21% in test [7]. In test [4], this compound had an MIC of 0.001 µg/mL (≈ 0.00143 µM).
As for `COC1/C=C/OC2(C)Oc3c(C)c(O)c4c(O)c(c(C=O)c(O)c4c3C2=O)NC(=O)/C(C)=C\C=C\C(C)C(O)C(C)C(O)C(C)C(OC(C)=O)C1C` (configuration not stated), the results for the Activity in test [5], in test [6] and in test [7] were -5%, -14% and 19%, respectively. Besides, it took 0.01 µg/mL (≈ 0.0138 µM) to inhibit growth in test [4] (MIC).
Taken in the same sequence, the figures for `COC1/C=C/OC2(C)Oc3c(C)c(O)c4c(O)c(c(O)c(O)c4c3C2=O)NC(=O)/C(C)=C\C=C\C(C)C(O)C(C)C(O)C(C)C(OC(C)=O)C1C` (configuration not stated) were 4%, 15%, 41% and 0.1 µg/mL (≈ 0.14 µM).
On to `CCC1CCC2CN(N=Cc3c4c(O)c5c(O)c(C)c6c(c5c3O)C(=O)C(C)(O/C=C/C(OC)C(C)C(OC(C)=O)C(C)C(O)C(C)C(O)C(C)/C=C/C=C(/C)C(=O)N4)O6)CCN2C1` (configuration not stated), for which the results for the Activity in test [5], in test [6] and in test [7] were -62%, -69% and -31%, respectively. The compound further showed an MIC in test [4] of 0.005 µg/mL (≈ 0.00561 µM).
The corresponding values for `COC1/C=C/OC2(C)Oc3c(C)c(O)c4c(O)c(c5c(c4c3C2=O)=NC2(CCN(CC(C)C)CC2)N=5)NC(=O)/C(C)=C\C=C\C(C)C(O)C(C)C(O)C(C)C(OC(C)=O)C1C` (configuration not stated) are -7%, -21%, 14% and 0.001 µg/mL (≈ 0.00118 µM).
For `Cc1cc(C)c(CN2CCN(C3=CC(=O)c4ccccc4C3=O)CC2)c(C)c1`, the Activity is -1% in test [5], 6% in test [6] and 18% in test [7]. The MIC in test [4] is > 128 µg/mL.
Taken in the same sequence, the figures for `COC1/C=C/OC2(C)Oc3c(C)c(O)c4c(O)c(c(C=NN5CCN(C6CCCC6)CC5)c(O)c4c3C2=O)NC(=O)/C(C)=C\C=C\C(C)C(O)C(C)C(O)C(C)C(OC(C)=O)C1C` (configuration not stated) were -62%, -59%, -60% and 0.01 µg/mL (≈ 0.0114 µM).
Taken in the same sequence, the figures for `Cc1cc(C)c(CN2CCNCC2)c(C)c1` were -7%, -5%, 0% and 128 µg/mL (≈ 586 µM).
